“And” between values parts separate entries of the source, which are not always exact repeats. Equal entries are not always repeated.
Assays:
Format in all cases: toxicity, cell-based
[1] = system: HEK-293T; assay: Multiplex assay against HEK293T; details: human
Method in brief: (§1)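 Hoechst33342, BioTracker Green Microtubule Cytoskeleton Dye, MitoTracker Red and Annexin V Alexa Fluor 680 were added to live cells at seeding, and imaging on a CQ1 microscope at 37°C and 5% CO2 followed compound addition. Gating by CellPathfinder machine learning separated cells into Hoechst high-intensity objects or normal cells, then normal cells into healthy, pyknosed or fragmented nuclei, then pyknosed cells into mitotic or apoptotic. Per cents of healthy-nucleus cells are reported for the tubulin, mitochondrial-mass and membrane-permeability phenotypes.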

[2] = system: Fibroblast; assay: Multiplex assay against human fibroblast; method in brief: as §1
[3] = system: U2OS; assay: Multiplex assay against U2OS; details: human; method in brief: as §1
[4] = 12 h, 1 µM, compound concentration 1 uM
[5] = 12 h, 10 µM, compound concentration 10 uM
[6] = 24 h, 1 µM, compound concentration 1 uM
[7] = 24 h, 10 µM, compound concentration 10 uM
[8] = 48 h, 1 µM, compound concentration 1 uM
[9] = 48 h, 10 µM, compound concentration 10 uM

O=C(O)C(F)(F)F.O=C1NC(=O)/C(=C/c2c[nH]c(=O)c(-c3ccc(N4CCNCC4)nc3)c2)S1
Population Apoptotic (%) [1, 4]: 11.41% and 11.65% | Population Fragmented Nuclei (%) [1, 4]: 1.85% and 6.98% | Population Hoechst High Intensity Objects (%) [1, 4]: 0% | Population Mitotic Cells (%) [1, 4]: 88.59% and 88.35% | Population Normal (%) [1, 4]: 100% | Population Pyknosed Nuclei (%) [1, 4]: 39.31% and 79.84% | Total Cell Count [1, 4]: 379 and 129 | Population Apoptotic (%) [1, 5]: 6.85% and 12.69% | Population Fragmented Nuclei (%) [1, 5]: 2.2% and 4.57% | Population Healthy Nuclei (%) [1, 5]: 57.69% and 27.41% | Population Hoechst High Intensity Objects (%) [1, 5]: 0.27% and 0% | Population Membrane Permeable-Phenotype (%) [1, 5]: 0.95% and 0% | Population Mitotic Cells (%) [1, 5]: 93.15% and 87.31% | Population Normal (%) [1, 5]: 99.73% and 100% | Population Pyknosed Nuclei (%) [1, 5]: 40.11% and 68.02% | Total Cell Count [1, 5]: 365 and 197 | Population Apoptotic (%) [1, 6]: 17.05% and 22.22% | Population Fragmented Nuclei (%) [1, 6]: 1.89% and 2.88% | Population Healthy Nuclei (%) [1, 6]: 75.95% and 25.9% | Population Hoechst High Intensity Objects (%) [1, 6]: 0.17% and 0% | Population Membrane Permeable-Phenotype (%) [1, 6]: 1.13% and 0% | Population Mitochondria Different-Phenotype (%) [1, 6]: 18.1% and 11.11% | Population Mitotic Cells (%) [1, 6]: 82.95% and 77.78% | Population Normal (%) [1, 6]: 99.83% and 100% | Population Apoptotic (%) [1, 7]: 8.74% and 7.63% | Population Fragmented Nuclei (%) [1, 7]: 1.47% and 3.95% | Population Healthy Nuclei (%) [1, 7]: 81.67% and 49.41% | Population Hoechst High Intensity Objects (%) [1, 7]: 0.16% and 0.39% | Population Membrane Permeable-Phenotype (%) [1, 7]: 1% and 0.8% | Population Mitochondria Different-Phenotype (%) [1, 7]: 11.22% and 10.4% | Population Mitotic Cells (%) [1, 7]: 91.26% and 92.37% | Population Normal (%) [1, 7]: 99.84% and 99.61% | Population Pyknosed Nuclei (%) [1, 7]: 16.86% and 46.64% | Population Tubulin-Different-Phenotype (%) [1, 7]: 10.02% and 1.6% | Total Cell Count [1, 7]: 612 and 254 | Population Apoptotic (%) [1, 8]: 6.45% and 15.87% | Population Fragmented Nuclei (%) [1, 8]: 2.67% and 3.98% | Population Healthy Nuclei (%) [1, 8]: 86.14% and 60.23% | Population Hoechst High Intensity Objects (%) [1, 8]: 0.07% and 0% | Population Membrane Permeable-Phenotype (%) [1, 8]: 4.02% and 0.94% | Population Mitochondria Different-Phenotype (%) [1, 8]: 12.07% and 19.81% | Population Mitotic Cells (%) [1, 8]: 93.55% and 84.13% | Population Normal (%) [1, 8]: 99.93% and 100% | Population Apoptotic (%) [1, 9]: 7.41% and 20.63% | Population Fragmented Nuclei (%) [1, 9]: 4.01% and 2.52% | Population Healthy Nuclei (%) [1, 9]: 88.47% and 81.61% | Population Hoechst High Intensity Objects (%) [1, 9]: 0% and 0.5% | Population Membrane Permeable-Phenotype (%) [1, 9]: 6.36% and 2.78% | Population Mitochondria Different-Phenotype (%) [1, 9]: 6.55% and 12.04% | Population Mitotic Cells (%) [1, 9]: 92.59% and 79.37% | Population Normal (%) [1, 9]: 100% and 99.5% | Population Pyknosed Nuclei (%) [1, 9]: 7.52% and 15.87% | Population Apoptotic (%) [2, 4]: 11.76% and 21.95% | Population Fragmented Nuclei (%) [2, 4]: 12.02% and 8.21% | Population Healthy Nuclei (%) [2, 4]: 60.11% and 70.77% | Population Hoechst High Intensity Objects (%) [2, 4]: 0% | Population Membrane Permeable-Phenotype (%) [2, 4]: 3.64% and 0% | Population Mitochondria Different-Phenotype (%) [2, 4]: 8.18% and 7.25% | Population Mitotic Cells (%) [2, 4]: 88.24% and 78.05% | Population Normal (%) [2, 4]: 100% | Population Pyknosed Nuclei (%) [2, 4]: 27.87% and 21.03% | Population Tubulin-Different-Phenotype (%) [2, 4]: 8.18% and 12.32% | Total Cell Count [2, 4]: 183 and 195 | Population Apoptotic (%) [2, 5]: 13.51% and 16.13% | Population Healthy Nuclei (%) [2, 5]: 62.9% and 80.28% | Population Hoechst High Intensity Objects (%) [2, 5]: 0% | Population Membrane Permeable-Phenotype (%) [2, 5]: 5.98% and 3.51% | Population Mitochondria Different-Phenotype (%) [2, 5]: 4.27% and 11.7% | Population Mitotic Cells (%) [2, 5]: 86.49% and 83.87% | Population Normal (%) [2, 5]: 100% | Population Pyknosed Nuclei (%) [2, 5]: 19.89% and 14.55% | Total Cell Count [2, 5]: 186 and 213 | Population Apoptotic (%) [2, 6]: 10.42% and 17.86% | Population Fragmented Nuclei (%) [2, 6]: 12.43% and 7.25% | Population Healthy Nuclei (%) [2, 6]: 61.62% and 78.24% | Population Hoechst High Intensity Objects (%) [2, 6]: 0% | Population Membrane Permeable-Phenotype (%) [2, 6]: 4.39% and 3.97% | Population Mitochondria Different-Phenotype (%) [2, 6]: 4.39% and 9.27% | Population Mitotic Cells (%) [2, 6]: 89.58% and 82.14% | Population Normal (%) [2, 6]: 100% | Population Pyknosed Nuclei (%) [2, 6]: 25.95% and 14.51% | Population Tubulin-Different-Phenotype (%) [2, 6]: 10.53% and 16.56% | Total Cell Count [2, 6]: 185 and 193 | Population Apoptotic (%) [2, 7]: 24.24% and 20.59% | Population Fragmented Nuclei (%) [2, 7]: 13.83% and 5.22% | Population Healthy Nuclei (%) [2, 7]: 68.62% and 80% | Population Hoechst High Intensity Objects (%) [2, 7]: 0% | Population Membrane Permeable-Phenotype (%) [2, 7]: 3.88% and 1.09% | Population Mitochondria Different-Phenotype (%) [2, 7]: 4.65% and 6.52% | Population Mitotic Cells (%) [2, 7]: 75.76% and 79.41% | Population Normal (%) [2, 7]: 100% | Population Pyknosed Nuclei (%) [2, 7]: 17.55% and 14.78% | Population Tubulin-Different-Phenotype (%) [2, 7]: 10.85% and 20.11% | Total Cell Count [2, 7]: 188 and 230 | Population Apoptotic (%) [2, 8]: 26.32% and 27.27% | Population Fragmented Nuclei (%) [2, 8]: 10.5% and 6.53% | Population Healthy Nuclei (%) [2, 8]: 81.51% and 87.94% | Population Hoechst High Intensity Objects (%) [2, 8]: 0% | Population Membrane Permeable-Phenotype (%) [2, 8]: 1.03% and 1.71% | Population Mitochondria Different-Phenotype (%) [2, 8]: 8.76% and 5.71% | Population Mitotic Cells (%) [2, 8]: 73.68% and 72.73% | Population Normal (%) [2, 8]: 100% | Population Pyknosed Nuclei (%) [2, 8]: 7.98% and 5.53% | Population Tubulin-Different-Phenotype (%) [2, 8]: 6.7% and 18.86% | Total Cell Count [2, 8]: 238 and 199 | Population Apoptotic (%) [2, 9]: 50% and 55.56% | Population Fragmented Nuclei (%) [2, 9]: 7.94% and 3.6% | Population Healthy Nuclei (%) [2, 9]: 88.89% and 92.34% | Population Hoechst High Intensity Objects (%) [2, 9]: 0% | Population Membrane Permeable-Phenotype (%) [2, 9]: 1.19% and 1.46% | Population Mitotic Cells (%) [2, 9]: 50% and 44.44% | Population Normal (%) [2, 9]: 100% | Population Pyknosed Nuclei (%) [2, 9]: 3.17% and 4.05% | Total Cell Count [2, 9]: 189 and 222 | Population Apoptotic (%) [3, 4]: 42.86% and 38.46% | Population Fragmented Nuclei (%) [3, 4]: 1.89% and 1.93% | Population Healthy Nuclei (%) [3, 4]: 92.45% and 85.51% | Population Hoechst High Intensity Objects (%) [3, 4]: 0% | Population Membrane Permeable-Phenotype (%) [3, 4]: 0.29% and 4.52% | Population Mitochondria Different-Phenotype (%) [3, 4]: 0.29% and 6.21% | Population Mitotic Cells (%) [3, 4]: 57.14% and 61.54% | Population Normal (%) [3, 4]: 100% | Population Pyknosed Nuclei (%) [3, 4]: 5.66% and 12.56% | Population Tubulin-Different-Phenotype (%) [3, 4]: 0.58% and 2.82% | Total Cell Count [3, 4]: 371 and 207 | Population Apoptotic (%) [3, 5]: 25% and 60% | Population Fragmented Nuclei (%) [3, 5]: 1.57% and 2.75% | Population Healthy Nuclei (%) [3, 5]: 90.03% and 86.26% | Population Hoechst High Intensity Objects (%) [3, 5]: 0% | Population Membrane Permeable-Phenotype (%) [3, 5]: 2.62% and 4.46% | Population Mitochondria Different-Phenotype (%) [3, 5]: 0.29% and 5.73% | Population Mitotic Cells (%) [3, 5]: 75% and 40% | Population Normal (%) [3, 5]: 100% | Population Pyknosed Nuclei (%) [3, 5]: 8.4% and 10.99% | Population Tubulin-Different-Phenotype (%) [3, 5]: 1.17% and 1.27% | Total Cell Count [3, 5]: 381 and 182 | Population Apoptotic (%) [3, 6]: 38.46% and 27.27% | Population Fragmented Nuclei (%) [3, 6]: 0.79% and 0.38% | Population Healthy Nuclei (%) [3, 6]: 94.08% and 86.92% | Population Hoechst High Intensity Objects (%) [3, 6]: 0% | Population Membrane Permeable-Phenotype (%) [3, 6]: 0.42% and 3.98% | Population Mitochondria Different-Phenotype (%) [3, 6]: 0.21% and 3.98% | Population Mitotic Cells (%) [3, 6]: 61.54% and 72.73% | Population Normal (%) [3, 6]: 100% | Population Pyknosed Nuclei (%) [3, 6]: 5.13% and 12.69% | Population Tubulin-Different-Phenotype (%) [3, 6]: 0.42% and 1.33% | Total Cell Count [3, 6]: 507 and 260 | Population Apoptotic (%) [3, 7]: 40.62% and 57.89% | Population Fragmented Nuclei (%) [3, 7]: 2.9% and 4.85% | Population Healthy Nuclei (%) [3, 7]: 90.91% and 86.78% | Population Hoechst High Intensity Objects (%) [3, 7]: 0% | Population Membrane Permeable-Phenotype (%) [3, 7]: 3.19% and 4.06% | Population Mitochondria Different-Phenotype (%) [3, 7]: 0.21% and 4.57% | Population Mitotic Cells (%) [3, 7]: 59.38% and 42.11% | Population Normal (%) [3, 7]: 100% | Population Pyknosed Nuclei (%) [3, 7]: 6.19% and 8.37% | Population Tubulin-Different-Phenotype (%) [3, 7]: 1.49% and 0.51% | Total Cell Count [3, 7]: 517 and 227 | Population Apoptotic (%) [3, 8]: 51.47% and 41.86% | Population Fragmented Nuclei (%) [3, 8]: 2% and 1.49% | Population Healthy Nuclei (%) [3, 8]: 90.84% and 89.38% | Population Hoechst High Intensity Objects (%) [3, 8]: 0% | Population Membrane Permeable-Phenotype (%) [3, 8]: 0.93% and 3.09% | Population Mitochondria Different-Phenotype (%) [3, 8]: 0.12% and 2.14% | Population Mitotic Cells (%) [3, 8]: 48.53% and 58.14% | Population Normal (%) [3, 8]: 100% | Population Pyknosed Nuclei (%) [3, 8]: 7.16% and 9.13% | Population Tubulin-Different-Phenotype (%) [3, 8]: 1.04% and 1.66% | Total Cell Count [3, 8]: 950 and 471 | Population Apoptotic (%) [3, 9]: 38.82% and 45.95% | Population Fragmented Nuclei (%) [3, 9]: 2.93% and 2.98% | Population Healthy Nuclei (%) [3, 9]: 88.48% and 87.84% | Population Hoechst High Intensity Objects (%) [3, 9]: 0.1% and 0% | Population Membrane Permeable-Phenotype (%) [3, 9]: 1.48% and 3.39% | Population Mitochondria Different-Phenotype (%) [3, 9]: 0% and 1.98% | Population Mitotic Cells (%) [3, 9]: 61.18% and 54.05% | Population Normal (%) [3, 9]: 99.9% and 100% | Population Pyknosed Nuclei (%) [3, 9]: 8.59% and 9.18% | Population Tubulin-Different-Phenotype (%) [3, 9]: 0.68% and 1.69% | Total Cell Count [3, 9]: 991 and 403
